Source: ChEMBL document CHEMBL1140496, “Discovery of N-phenyl nicotinamides as potent inhibitors of Kdr” (Bioorg Med Chem Lett, 2007)

Assays:
[1] = target: T1, Vascular endothelial growth factor receptor 2 (Homo sapiens, UniProt P35968); test: Inhibition of phosphorylated-Kdr after 30 mins
HUVEC [2] = test: Antiproliferative activity against VEGF-driven HUVEC; format: functional, cell-based; conditions: Homo sapiens
[3] = Bioavailability in rat at 100 mg/kg; format: ADME, organism-based; conditions: in vivo
HUVEC [4] = test: Antiproliferative activity against bFGF-driven HUVEC; format: functional, cell-based; conditions: Homo sapiens
[5] = Clearance in rat at 100 mg/kg; format: ADME, organism-based; set-up: dose 100 mg/kg; conditions: in vivo
[6] = AUC in rat at 100 mg/kg; format: ADME, organism-based; set-up: dose 100 mg/kg; conditions: plasma
A-431 = test: Antitumor activity in A431 cells xenografted po dosed nude mouse assessed as delay in disease progression administered twice daily; format: functional, organism-based; conditions: Homo sapiens
Method in brief: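 Nude mice bearing A431 human […] epidermoid carcinoma xenografts received oral doses twice daily at 37.5, 75 or 150 mg/kg, against vehicle. Tumor size (cubic mm) was followed from about day 5 to day 23, with percent body weight also tracked. Groups were compared by p-values.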

[7] = target: T1, Vascular endothelial growth factor receptor 2; test: Inhibition of unphosphorylated-Kdr after 30 mins

T1 sequence (P35968 whole entry): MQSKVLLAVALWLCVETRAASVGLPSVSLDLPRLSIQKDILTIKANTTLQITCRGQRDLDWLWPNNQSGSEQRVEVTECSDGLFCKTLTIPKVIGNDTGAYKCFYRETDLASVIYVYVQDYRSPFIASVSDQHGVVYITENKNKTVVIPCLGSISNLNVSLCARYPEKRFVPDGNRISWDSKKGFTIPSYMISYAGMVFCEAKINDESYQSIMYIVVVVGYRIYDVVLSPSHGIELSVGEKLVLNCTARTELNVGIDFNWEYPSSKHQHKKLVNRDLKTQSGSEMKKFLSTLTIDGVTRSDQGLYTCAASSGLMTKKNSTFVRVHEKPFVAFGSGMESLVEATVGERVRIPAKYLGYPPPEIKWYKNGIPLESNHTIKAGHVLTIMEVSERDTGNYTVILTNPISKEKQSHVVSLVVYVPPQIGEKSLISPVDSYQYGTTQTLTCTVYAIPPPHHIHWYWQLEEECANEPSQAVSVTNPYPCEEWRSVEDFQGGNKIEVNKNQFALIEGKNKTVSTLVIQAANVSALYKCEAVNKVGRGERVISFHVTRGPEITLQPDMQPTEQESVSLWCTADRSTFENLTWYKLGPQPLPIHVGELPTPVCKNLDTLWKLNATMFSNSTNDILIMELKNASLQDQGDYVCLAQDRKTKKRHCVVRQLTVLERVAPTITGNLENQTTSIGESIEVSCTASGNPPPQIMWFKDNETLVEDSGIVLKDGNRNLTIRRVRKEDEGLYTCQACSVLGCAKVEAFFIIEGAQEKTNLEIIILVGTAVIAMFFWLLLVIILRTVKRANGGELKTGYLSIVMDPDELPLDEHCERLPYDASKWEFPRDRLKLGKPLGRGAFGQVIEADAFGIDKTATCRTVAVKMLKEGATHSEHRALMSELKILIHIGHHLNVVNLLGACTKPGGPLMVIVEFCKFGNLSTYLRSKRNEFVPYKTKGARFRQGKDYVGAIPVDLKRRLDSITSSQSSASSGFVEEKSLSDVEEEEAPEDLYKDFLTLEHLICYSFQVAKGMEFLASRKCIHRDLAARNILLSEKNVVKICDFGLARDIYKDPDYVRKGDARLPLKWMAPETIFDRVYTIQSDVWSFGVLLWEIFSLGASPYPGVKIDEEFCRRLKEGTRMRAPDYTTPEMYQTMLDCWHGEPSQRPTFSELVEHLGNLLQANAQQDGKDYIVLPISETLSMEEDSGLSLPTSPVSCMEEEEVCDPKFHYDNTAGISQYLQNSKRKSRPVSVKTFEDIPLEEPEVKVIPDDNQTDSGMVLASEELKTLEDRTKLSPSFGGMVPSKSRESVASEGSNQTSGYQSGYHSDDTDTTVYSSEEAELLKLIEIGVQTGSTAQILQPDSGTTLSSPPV

Row | Structure (SMILES) | Ki [1] | other results
1 | O=C(Nc1ccc(Cl)c(C(F)(F)F)c1)c1cccnc1NCc1ccncc1 | 4 nM | 
2 | O=C(Nc1ccc(C2CCCCC2)cc1)c1cccnc1NCc1ccncc1 | 2 nM | 
3 | CN1CCN(c2ccc(NC(=O)c3cccnc3NCc3ccncc3)cc2)CC1 | > 6660 nM | 
4 | O=C(Nc1ccc(Cl)cc1)c1cccnc1NCc1ccncc1 |  | IC50 (HUVEC [2]): 8 nM; bioavailability [3]: 45%; IC50 (HUVEC [4]): > 1000 nM; clearance [5]: 73.3 mL/min/kg; AUC [6]: 20000 ng·h/mL; Activity (A-431): Dose-dependent effect; Ki [7]: 8 nM
5 | O=C(Nc1ccc(Oc2ccccc2)cc1)c1cccnc1Nc1ccc2cn[nH]c2c1 | 70 nM | 
6 | O=C(Nc1ccccc1Oc1ccccc1)c1cccnc1NCc1ccncc1 | > 20000 nM | 
7 | CCc1cccc(NC(=O)c2cccnc2NCc2ccncc2)c1 | 106 nM | 
8 | O=C(Nc1ccc(Cl)c(Cl)c1)c1cccnc1NCc1ccncc1 | 17 nM | 
9 | Cc1ccc(C(=O)Nc2ccc(Cl)cc2)c(NCc2ccncc2)n1 |  | Ki [7]: > 10000 nM
10 | O=C(Nc1ccc(Cl)cc1)c1cc(Br)cnc1NCc1ccncc1 | 490 nM | 
11 | O=C(Nc1cc(C(F)(F)F)cc(C(F)(F)F)c1)c1cccnc1NCc1ccncc1 | 8 nM | 
12 | O=C(Nc1ccc(Oc2ccccc2)cc1)c1cccnc1NCc1ccc(F)cc1 | 135 nM | 
13 | O=C(Nc1ccc(Cl)cc1)c1cncnc1NCc1ccncc1 | 140 nM | 
14 | CCOC(=O)c1coc(-c2cccc(NC(=O)c3cccnc3NCc3ccncc3)c2)c1 | 29 nM | 
15 | O=C(Nc1ccc(Cl)cc1)c1ccccc1NCc1ccncc1 | 15 nM | 
16 | O=C(Nc1ccc(C(F)(F)F)cc1)c1cccnc1NCc1ccncc1 | 9 nM | 
17 | O=C(Nc1ccc(Oc2ccccc2)cc1)c1cccnc1Nc1csc2ccccc12 | > 20000 nM | 
18 | O=C(Nc1ccc(Cl)cc1)c1ncccc1NCc1ccncc1 | > 10000 nM | 
19 | O=C(Nc1cccc(Cl)c1)c1cccnc1NCc1ccncc1 | 2 nM | IC50 (HUVEC [2]): 40 nM; IC50 (HUVEC [4]): > 1000 nM
20 | O=C(Nc1ccc(Cl)cc1)c1sccc1NCc1ccncc1 |  | Ki [7]: 120 nM
21 | O=C(Nc1ccc(Oc2ccccc2)cc1)c1cccnc1NCc1ccc2c(c1)OCO2 | 38 nM | 
22 | O=C(Nc1ccc(OC(F)(F)F)cc1)c1cccnc1NCc1ccncc1 | 23 nM | 
23 | CC(O)c1cccc(NC(=O)c2cccnc2NCc2ccncc2)c1 (configuration not stated) | > 6660 nM | 
24 | O=C(Nc1ccc(Cl)cc1)C1CCCCC1NCc1ccncc1 (configuration not stated) | > 10000 nM | 
